From ChEMBL document CHEMBL1153706, “Synthesis of 9-anilinoacridine triazines as new class of hybrid antimalarial agents” (Bioorg Med Chem Lett, 2009)

What was measured:
Plasmodium falciparum = assay: Antimalarial activity against chloroquine-sensitive Plasmodium falciparum 3D7 after 72 hrs; type: functional, organism-based; conditions: 3D7, 72 h
In short: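 P. falciparum 3D7 cultured with 0.5% parasitaemia in a 2.5% cell suspension. Compounds are made up as 5 mg/ml DMSO stocks. Twofold serial dilutions (seven concentrations) start at 500 ng/ml, or 25 ng/ml for chloroquine, in duplicate wells. Incubated 72 h, then lysis buffer with SYBR Green I, 1 h at room temperature, fluorescence read. IC50 from non-linear regression dose–response curves.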

[1] = Selectivity index, ratio of IC50 for african green monkey (Cercopithecus aethiops) Vero cells to IC50 for chloroquine-sensitive Plasmodium falciparum 3D7; type: toxicity, cell-based; conditions: read-out: Ratio IC50
In short: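 Ratio of the Vero IC50 to the 3D7 IC50. Vero monkey kidney […] cells at 1 × 10⁴ cells/well exposed to varying compound concentrations for 72 h, MTT read-out, IC50 from non-linear regression. The 3D7 IC50 comes from a 72 h SYBR Green I fluorescence assay using twofold serial dilutions from 500 ng/ml.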

Plasmodium yoelii = assay: Antimalarial activity against chloroquine-resistant Plasmodium yoelii N67 infected in Swiss mice (Mus musculus) assessed as suppression of parasitaemia at 100 mg/kg, peroral for 4 days; type: functional; conditions: N67, 96 h, route oral
In short: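 Swiss mice (22 2 g), groups of five, inoculated with 1 × 10⁶ parasitized RBC on day 0; dosed once daily days 0–3, orally, 0.1 ml aqueous suspension with a few drops of Tween 80. Parasitaemia read from thin blood smears between days 4 and 6; group mean used for percent suppression versus untreated controls; CQ-treated mice as reference.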

| IC50 (Plasmodium falciparum) [nM] | SMILES | selectivity ratio [1] | inhibition in vivo at 100 mg/kg (Plasmodium yoelii) [%] |
| --- | --- | --- | --- |
| 22.1 | COc1ccc2nc3cc(Cl)ccc3c(Nc3ccc(Nc4nc(Nc5ccccc5)nc(N5CCN(C)CC5)n4)cc3)c2c1 | 146 | – |
| 19.2 | CCN1CCN(c2nc(Nc3ccccc3)nc(Nc3ccc(Nc4c5ccc(Cl)cc5nc5ccc(OC)cc45)cc3)n2)CC1 | 164 | – |
| 15.1 | COc1ccc2nc3cc(Cl)ccc3c(Nc3ccc(Nc4nc(NCCCN5CCOCC5)nc(Nc5ccccc5)n4)cc3)c2c1 | 61.4 | – |
| 21.8 | CCN(CC)CCNc1nc(Nc2ccccc2)nc(Nc2ccc(Nc3c4ccc(Cl)cc4nc4ccc(OC)cc34)cc2)n1 | 137 | – |
| 289 | CCCCNc1nc(Nc2ccccc2)nc(Nc2ccc(Nc3c4ccc(Cl)cc4nc4ccc(OC)cc34)cc2)n1 | 138 | – |
| 17.5 | COc1ccc2nc3cc(Cl)ccc3c(Nc3ccc(Nc4nc(Nc5ccccc5)nc(NC5CCCC5)n4)cc3)c2c1 | 5010 | – |
| 365 | COc1ccc2nc3cc(Cl)ccc3c(Nc3ccc(Nc4nc(NCCCO)nc(Nc5ccccc5)n4)cc3)c2c1 | 17.4 | – |
| 49.4 | COc1ccc2nc3cc(Cl)ccc3c(Nc3ccc(Nc4nc(Nc5ccc(F)cc5)nc(N5CCN(C)CC5)n4)cc3)c2c1 | 210 | – |
| 65.6 | CCN1CCN(c2nc(Nc3ccc(F)cc3)nc(Nc3ccc(Nc4c5ccc(Cl)cc5nc5ccc(OC)cc45)cc3)n2)CC1 | 193 | – |
| 40.1 | COc1ccc2nc3cc(Cl)ccc3c(Nc3ccc(Nc4nc(NCCN(C)C)nc(Nc5ccc(F)cc5)n4)cc3)c2c1 | 28.1 | – |
| 35.2 | COc1ccc2nc3cc(Cl)ccc3c(Nc3ccc(Nc4nc(NCCCN(C)C)nc(Nc5ccc(F)cc5)n4)cc3)c2c1 | 99.8 | – |
| 45.1 | COc1ccc2nc3cc(Cl)ccc3c(Nc3ccc(Nc4nc(NCCCN5CCOCC5)nc(Nc5ccc(F)cc5)n4)cc3)c2c1 | 1560 | – |
| 116 | CNc1nc(Nc2ccc(F)cc2)nc(Nc2ccc(Nc3c4ccc(Cl)cc4nc4ccc(OC)cc34)cc2)n1 | 336 | – |
| 4.27 | COc1ccc2nc3cc(Cl)ccc3c(Nc3ccc(Nc4nc(NN)nc(Nc5ccccc5)n4)cc3)c2c1 | 31.4 | – |
| 119 | COc1ccc2nc3cc(Cl)ccc3c(Nc3ccc(Nc4nc(N)nc(Nc5ccc(F)cc5)n4)cc3)c2c1 | 37.1 | – |
| 68.4 | COc1ccc2nc3cc(Cl)ccc3c(Nc3ccc(Nc4nc(N)nc(Nc5ccccc5)n4)cc3)c2c1 | 448 | – |
| – | CCN(CC)CCCC(C)Nc1ccnc2cc(Cl)ccc12 (stereo unspecified) [CHLOROQUINE] | – | 99.9 |

| SMILES | IC50 (Plasmodium falciparum) [nM] | selectivity ratio [1] | inhibition in vivo at 100 mg/kg (Plasmodium yoelii) [%] |
| --- | --- | --- | --- |
| COc1ccc2nc3cc(Cl)ccc3c(Nc3ccc(Nc4nc(NCCN5CCOCC5)nc(Nc5ccccc5)n4)cc3)c2c1 | 6.97 | 2900 | 96.6 |
| COc1ccc2nc3cc(Cl)ccc3c(Nc3ccc(Nc4nc(NCCN(C)C)nc(Nc5ccccc5)n4)cc3)c2c1 | 7.95 | 160 | 49 |
| COc1ccc2nc3cc(Cl)ccc3c(Nc3ccc(Nc4nc(NCCCN(C)C)nc(Nc5ccccc5)n4)cc3)c2c1 | 4.21 | 295 | 95.7 |
| COc1ccc2nc3cc(Cl)ccc3c(Nc3ccc(Nc4nc(NCCO)nc(Nc5ccccc5)n4)cc3)c2c1 | 9.46 | 755 | 58.5 |
| CCN(CC)CCNc1nc(Nc2ccc(F)cc2)nc(Nc2ccc(Nc3c4ccc(Cl)cc4nc4ccc(OC)cc34)cc2)n1 | 27.9 | 155 | 95.4 |
| COc1ccc2nc3cc(Cl)ccc3c(Nc3ccc(Nc4nc(NCCN5CCOCC5)nc(Nc5ccc(F)cc5)n4)cc3)c2c1 | 20.1 | 3090 | 98.7 |
